Compounds with a hit are over-represented: about 2.5% of the library has one in this group of screens.
MC4R antag cAMP: MC4R antagonists of cAMP signaling, primary screen, cell-based, TR-FRET, antagonist arm of biased-ligand search; MC4R-expressing cells, MTII-stimulated cAMP, LANCE TR-FRET; inhibition, % at 6.5 µM; 360,000 tested, 0.48% active; AID 540295, 2011;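 active = inhibition above its plate's cutoff, the mean of tested wells on that plate plus 3 SD, cut at about 29% in these data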;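 also: 0% = Melanotan II alone and 100% = Melanotan II plus saturating MCL0020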
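Material: U2OS-MC4R stable cell line | Reagent: Melanotan II challenge after compound preincubation | Doses: One concentration, 6.5 µM nominal | Incubation: 30-min compound preincubation, 1-h Melanotan II challenge, 1-h detection, room temperature | Signal: TR-FRET cAMP assay | Replicates: One well per compound, no replicates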
Tb MetRS inh: T. brucei MetRS inhibitors, primary screen, biochemical, luminescence | methionyl-tRNA synthetase (Trypanosoma brucei brucei) | purified T. brucei MetRS, ATP depletion, Kinase-Glo luminescence | inhibition, % at 11.9 µM | 360,000 tested, 0.4% active | AID 624268, 2012;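 active = inhibition above a per-plate cutoff of the control wells' mean inhibition plus 3 SD, cut at about 5.5% in these data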;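 also: 0% = DMSO wells median and 100% = median of wells with control inhibitor compound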
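System: purified T. brucei MetRS enzyme / Detection: Kinase-Glo luciferase luminescence reporting remaining unconsumed ATP / Medium: HEPES buffer with MgCl2, KCl, DTT, spermine, BSA, pyrophosphatase / Replication: singlicate, one well per compound / Evaluation: percent inhibition relative to median high and low control wells / Schedule: 2 h aminoacylation at 25 °C after 15 min preincubation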
NALP3 yeast inh: NALP3 inflammasome inhibitors in reconstituted yeast, primary screen, luminescence, uHTS; Yeast reconstituted NLRP3/ASC/caspase-1, beta-gal luminescence, 24 h; inhibition, % at 10 µM; 330,000 tested, 0.39% active; AID 2825, 2010;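 active = inhibition of 50% or more; inactive = inhibition below 50%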;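 also: plate controls were induced DMSO wells for no effect and uninduced yeast grown without galactose for full effect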
MC4R barr agon: MC4R agonists recruiting beta-arrestin, primary screen, cell-based, luminescence, agonist arm of biased-ligand search. Melanocortin receptor 4 (Homo sapiens), P32245. U2OS MC4R beta-arrestin complementation; percent of melanotan II response, DMSO zero. activation, % at 8.9 µM. 360,000 tested, 0.98% active;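 active = activation above a per-plate cutoff, the mean activation of sample wells on that plate plus 3 SD, cut at about 8% in these data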
NALP1 inh: NALP1 inflammasome inhibitors in reconstituted yeast, colorimetric, S. cerevisiae, triplicate retest; inhibition, % at 10 µM; 280,000 tested, 0.61% active; S. cerevisiae NALP1/ASC/caspase-1 growth, X-gal OD620, 72 h; in the data active = inhibition mostly above about 24%, no sharp cut-off; inactive = mostly below about 32%
A1 inh: caspase 3/7 activation in MEF A1-2A-BIM cells, primary screen, A1 inhibitor project, cell-based, luminescence, HTS; Caspase-Glo 3/7 luminescence, 3 h; percent of clofoctol response, vehicle zero; caspase activation, % (no concentration beside the values); 330,000 tested, 0.066% active;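 active = over half of replicate activation scores above 10%, or exactly half above 10 with the replicate mean above 10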
MC4R barr ag: MC4R beta-arrestin agonists, retest, confirmation, cell-based, luminescence, U2OS; shares compounds with MC4R barr agon; U2OS MC4R beta-arrestin recruitment; scaled DMSO 0%, Melanotan II 100%; activation, % at 8.9 µM; 2,400 tested, 31% active; AID 602192, 2012;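 active = mean activation across replicates above the hit cutoff set in the earlier primary screen, cut at about 8% in these data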
MOR-DOR barr ag: agonists of MOR-DOR heterodimerization, counter-screen for MC4R biased agonist project, cell-based, luminescence; AID 602194, 2012; U2OS PathHunter beta-arrestin, beta-gal luminescence; percent of deltorphin B response, DMSO zero; 2,400 tested, 5.8% active; shares compounds with MC4R barr agon; activation, % at 9.2 µM;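 active = mean activation across replicates exceeds the hit threshold derived in the earlier primary screen, cut at about 18% in these data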;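 also: 100% = deltorphin B at 0.9 µM final and 0% = DMSO alone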
Target sequence (P35372 whole entry, looked up): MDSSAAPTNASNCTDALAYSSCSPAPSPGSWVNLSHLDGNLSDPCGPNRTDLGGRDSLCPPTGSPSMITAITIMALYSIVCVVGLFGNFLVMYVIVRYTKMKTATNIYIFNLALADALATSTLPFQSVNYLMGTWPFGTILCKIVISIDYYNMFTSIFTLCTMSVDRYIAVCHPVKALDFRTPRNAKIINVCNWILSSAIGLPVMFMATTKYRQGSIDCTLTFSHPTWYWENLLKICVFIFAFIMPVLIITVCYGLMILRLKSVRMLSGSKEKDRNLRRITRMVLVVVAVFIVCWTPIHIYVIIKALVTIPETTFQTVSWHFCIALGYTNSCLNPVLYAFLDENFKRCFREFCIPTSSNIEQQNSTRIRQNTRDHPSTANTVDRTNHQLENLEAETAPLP
Target sequence (P41143 whole entry, looked up): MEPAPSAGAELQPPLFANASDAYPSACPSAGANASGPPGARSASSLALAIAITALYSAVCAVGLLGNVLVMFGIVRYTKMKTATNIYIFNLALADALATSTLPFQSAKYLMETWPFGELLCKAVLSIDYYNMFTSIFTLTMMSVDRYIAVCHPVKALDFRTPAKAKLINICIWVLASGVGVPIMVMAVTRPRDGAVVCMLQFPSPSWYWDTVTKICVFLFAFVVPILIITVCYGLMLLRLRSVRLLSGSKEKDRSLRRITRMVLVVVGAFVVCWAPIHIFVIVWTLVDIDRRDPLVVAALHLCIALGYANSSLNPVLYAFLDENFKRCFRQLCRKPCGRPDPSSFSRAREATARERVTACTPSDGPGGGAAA
An asterisk follows results filed as active; x = no result given.

SMILES | MC4R antag cAMP | Tb MetRS inh | NALP3 yeast inh | MC4R barr agon | NALP1 inh | A1 inh | MC4R barr ag | MOR-DOR barr ag
CCOC(=O)N1CCC(NC(=O)CCN2C(=O)C3C4C=CC(C4)C3C2=O)CC1 (stereo not drawn) | 22 | -1 | 6 | 1 | -18 | 0 | x | x
COc1ccc(C(C)=O)cc1COC(=O)c1ccc2c(c1)OCCO2 | 0 | 0 | 9 | 9.8* | x | 0 | 4 | 2
O=C(NC1CCSc2ccccc21)c1ccc(C(F)(F)F)cc1 (stereo not drawn) | 6 | 0 | 16 | 9.7* | 6 | -1 | 1 | 5
CCC(C)C(N)C(=O)N1CCCC1C(=O)NC(C(=O)O)C(C)CC (stereo not drawn) | 1 | 0 | x | -1 | x | x | x | x
COc1ccccc1N(C)S(=O)(=O)c1ccc(C(=O)OCC(=O)Nc2ccc(C(N)=O)cc2)cc1 | 0 | 0 | -3 | -6 | x | 0 | x | x
O=c1[nH]c(CSc2ncnc3sccc23)nc2cc(C(F)(F)F)ccc12 | 10 | 1 | -4 | -2 | x | 0 | x | x
CC1=CC(C)(C)n2c(O)c(N=NC(N)=S)c3cccc1c32 | 9 | 0 | -4 | 11* | 8 | 1 | 1 | 3
NC(CCc1ccccc1)c1csc(Nc2nncc3ccccc23)n1 (stereo not drawn) | 4 | 0 | x | 16* | x | x | 12* | 9
COc1ccc(NC(=O)c2cccc3ccccc23)cc1 | -6 | -1 | 26 | -2 | 6 | 0 | x | x
N#C/C(=C\c1cn(CCOc2ccccc2F)c2ccccc12)C(=O)NCc1cccs1 | 10 | 0 | 4 | 10* | 15 | 0 | 26* | 8
CCCCOC(=O)Nc1nnc(COc2ccccc2)s1 | 0 | -1 | 46 | -1 | 14 | 1 | x | x
C=CCn1c(=NC(=O)c2cc(Cl)sc2Cl)sc2cc(S(N)(=O)=O)ccc21 | 14 | 0 | 2 | 14* | 41 | 0 | 4 | 2
Cc1ccccc1C(=O)N1CCC(C(=O)NC(C)c2ccc(-n3ccnc3)cc2)CC1 (stereo not drawn) | 11 | 0 | 7 | -3 | 10 | 0 | x | x
CCSc1nc2cc(OC)c(OC)cc2c(=O)n1CCc1ccccc1 | 13 | -1 | 9 | 3 | 0 | 1 | x | x
Cc1cc(C(=O)N2CCC2(C)C(=O)Nc2ccc3[nH]ncc3c2)nn1C (stereo not drawn) | 1 | 0 | x | -1 | x | x | x | x
COc1ccc(N2C(=O)CC(Sc3ncn[nH]3)C2=O)c(OC)c1 (stereo not drawn) | -1 | 0 | 15 | -3 | 34 | 0 | x | x
NC(=O)NC(Cc1ccccc1)C(=O)NNC(=O)COc1ccccc1Cl (stereo not drawn) | 6 | 0 | -1 | -3 | x | 0 | x | x
COC(=O)Nc1nnc(COc2cccc(C)c2)s1 | 17 | 0 | 14 | -2 | -5 | 0 | x | x
Nc1ccc(S(=O)(=O)Nc2nccc(/C=C/c3ccc(Cl)cc3)n2)cc1 | 5 | 1 | 12 | 21* | 9 | 0 | -1 | 2
O=C1N(Nc2ccccc2)C(c2ccc(Br)cc2)C12CCCCC2 (stereo not drawn) | -2 | 0 | 15 | 24* | 1 | 1 | 10* | 5
Cc1cc(C)nc(Nc2nc(C(N)Cc3ccc(C(F)(F)F)cc3)cs2)n1 (stereo not drawn) | -7 | 0 | x | 10* | x | x | 26* | 10
O=C(Nc1cc(C(F)(F)F)ccc1N1CCOCC1)c1ccccc1 | 6 | 0 | 11 | 2 | 1 | 0 | x | x
CCCN(CCC)CCCNC(=O)c1cn(-c2ccc(OC)cc2)c(=O)c2ccccc12 | 10 | 0 | 15 | 2 | 28 | 0 | x | x
Cc1cccc(C(=O)OCC(=O)Nc2c(C)n(C)n(-c3ccccc3)c2=O)c1 | -3 | 0 | -4 | -1 | x | 0 | x | x
Cc1nnc(N2CCCC(C(=O)NCc3ccc(OC(C)C)cc3)C2)c2nn(-c3ccccc3)c(C)c12 (stereo not drawn) | 8 | -1 | 8 | 12* | -1 | -2 | 4 | 3
SMILES | MC4R antag cAMP | Tb MetRS inh | NALP3 yeast inh | MC4R barr agon | NALP1 inh | A1 inh | MC4R barr ag | MOR-DOR barr ag
COc1ccccc1-c1cc(C(=O)Nc2cc(C)nn2-c2ccccc2)no1 | 2 | 0 | -7 | 9.9* | x | -1 | -2 | 5
Cc1ccc(NC(=O)/C(=C\c2ccc([N+](=O)[O-])cc2)NC(=O)c2ccccc2)cc1 | 0 | 0 | 11 | 0 | 4 | 0 | x | x
O=C(O)c1ccccc1C(=O)Nc1ccccc1NC(=O)c1ccccc1C(=O)O | 18 | -2 | 6 | 1 | x | -1 | x | x
CCc1ccc(/C=C2/C(=O)N(c3ccccc3)C(=S)N2CC(=O)OC)s1 | 4 | 3 | 19 | 10* | 24 | 1 | 7 | 6
CC(C)N1CC(C(=O)Nc2ccc(Cl)cc2Cl)CC1=O (stereo not drawn) | -6 | 0 | x | 2 | x | x | x | x
O=C(Cn1cc(C(F)(F)F)ccc1=O)N/N=C/c1ccc(Cl)c(Cl)c1 | 19 | 0 | 6 | 13* | 28 | 1 | -1 | 9
CCOC(=O)c1c(NC(=S)Nc2ccc(F)cc2)sc2c1CCC2 | 4 | 0 | 36 | 11* | 9 | 0 | 8.5* | 4
O=C(COC(=O)CNS(=O)(=O)c1ccccc1)Nc1ncc(Cl)cc1Cl | 10 | 0 | 18 | -2 | x | 1 | x | x
COc1ccc(-c2n[nH]c(=S)n2/N=C/C=C/c2ccccc2OC)cc1 | -4 | 0 | 24 | 11* | 31 | 0 | -1 | 7
CCCC(C)(C)C(=O)N1CCC1(C)C(=O)Nc1ccc(OC)c(OC)c1 (stereo not drawn) | 1 | 0 | x | -2 | x | x | x | x
COc1ccc(-c2cnc3c(NC(C)=O)cc(-c4ccc(C(=O)N5CCOCC5)cc4)cn23)cc1OC | 3 | 0 | x | 11* | x | x | 9.4* | 3
COC(=O)C(Cc1cnc(Cl)s1)(C(=O)OC)c1ccc([N+](=O)[O-])cc1[N+](=O)[O-] | 2 | 0 | 18 | -1 | -1 | 0 | x | x
CCn1cc(Cl)c(C(=O)N2N=C(c3ccc4ccccc4c3)CC2c2ccccc2O)n1 (stereo not drawn) | 17 | -1 | 18 | 20* | 20 | 0 | 4 | 10

Assay outcomes (PubChem)
